The source made the active and inactive calls. The rule behind the calls is not given here.
Experiments:
Pyricularia oryzae [1] = experiment: Antifungal activity against Magnaporthe grisea 70-15 after 18 hrs by conidia germination assay; assay type: functional, organism-based
Procedure, shortened: (§1)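 M. grisea strain 70-15 conidia suspended in water at 5 × 10⁴/mL and exposed to compound. After 18 h, germination was scored microscopically against an inhibitor-free control. Conidia counted as affected were those that had not germinated or whose germ tubes were under 30% of control length.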

Eremothecium coryli = experiment: Antifungal activity against Nematospora coylii ATTC 10647 at 50 ug/mL by disk diffusion assay; assay type: functional, organism-based
Penicillium chrysogenum = experiment: Antifungal activity against Penicillium chrysogenum DSM 848 at 50 ug/mL by disk diffusion assay; assay type: functional, organism-based
Pyricularia oryzae [2] = experiment: Antifungal activity against Magnaporthe grisea 70-15 at 20 ug/mL after 18 hrs by conidia germination assay; assay type: functional, organism-based; procedure, shortened: as §1
Paecilomyces variotii = experiment: Antifungal activity against Paecilomyces variotii DSM 1961 at 50 ug/mL by disk diffusion assay; assay type: functional, organism-based
HeLa = experiment: Cytotoxic activity against human HeLa S3 cells up to 50 ug/mL; assay type: functional, cell-based
Procedure, shortened: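 HeLa S3 human cervix carcinoma cells were grown in DMEM with penicillin G (65 µg/mL) and streptomycin sulfate (100 µg/mL). Cells at 10⁵/mL were exposed to compound in microtiter wells at 37 °C in humidified 5% CO2. Viable cells were counted by microscopy at 24 and 48 h.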

Rhizomucor miehei = experiment: Antifungal activity against Rhizomucor miehei Tu 284 at 50 ug/mL by disk diffusion assay; assay type: functional, organism-based
Pyricularia oryzae [3] = experiment: Antifungal activity against Magnaporthe grisea 70-15 at 25 ug/mL after 18 hrs by conidia germination assay; assay type: functional; conditions: 70-15, 18 h; procedure, shortened: as §1

## COCc1cc(O)c2c(c1O)[C@@]1(C)CC[C@H]3C(C)(C)CCC[C@]3(C)[C@H]1C2
Pyricularia oryzae [1]
  Activity: Active

## CC(O)(CC(=O)O)CC(=O)OCC1=C[C@@]2(O)[C@H](C[C@@H]3[C@@]4(C)CCCC(C)(C)[C@@H]4CC[C@@]32C)C(=O)C1=O (some centres undefined)
Pyricularia oryzae [1]
  Activity: Active

## Cc1ccc2c(c1O)[C@@]1(C)CC[C@H]3C(C)(C)[C@@H](O)CC[C@]3(C)[C@H]1C2
Eremothecium coryli
  Activity: inactive
Penicillium chrysogenum
  Activity: inactive
Pyricularia oryzae [2]
  Activity: Active
Paecilomyces variotii
  Activity: inactive
HeLa
  Activity: inactive
Rhizomucor miehei
  Activity: inactive

## Cc1ccc2c(c1O)[C@@]1(C)CC[C@@H]3[C@](C)(CCC[C@]3(C)O)[C@H]1C2 [DASYSCYPHIN E]
Pyricularia oryzae [3]
  inhibition at 25 µg/mL: 100%
